Experimental data published in ChEMBL document CHEMBL2407075, “Sulphonamido-quinoxalines: search for anticancer agent” (Eur J Med Chem, 2013).

Assays:
Assay type in all cases: functional
SNB-75 [1] = assay: Growth inhibition of human SNB75 cells assessed as cell growth at 10^-7 M after 48 hrs by sulforhodamine B assay; conditions: SNB-75, 48 h, read-out: Activity
OVCAR-5 [2] = assay: Growth inhibition of human OVCAR5 cells assessed as cell growth at 10^-7 M after 48 hrs by sulforhodamine B assay; conditions: OVCAR-5, 48 h, read-out: Activity
MDA-MB-435 = assay: Growth inhibition of human MDA-MB-435 cells assessed as cell growth at 10^-7 M after 48 hrs by sulforhodamine B assay; conditions: MDA-MB-435, 48 h, read-out: Activity
Malme-3M = assay: Growth inhibition of human MALME-3M cells after 48 hrs by sulforhodamine B assay; conditions: read-out: LC50 (the source's name)
Procedure, shortened: (§1)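 Adherent cells in RPMI 1640 with 5% FBS and 2 mM L-glutamine were plated at 5000–40,000 cells/well and grown 24 h. Five concentrations (0.01–100 µM, DMSO stock) were added for 48 h at 37 °C. Cells were fixed with cold TCA (10% final) and stained with SRB, read at 515 nm. GI50 came from log concentration–growth curves against time-zero and control plates.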

IGROV-1 = assay: Growth inhibition of human IGROV1 cells assessed as cell growth at 10^-8 M after 48 hrs by sulforhodamine B assay; conditions: IGROV-1, 48 h, read-out: Activity
KM12 = assay: Growth inhibition of human KM12 cells after 48 hrs by sulforhodamine B assay; conditions: KM12, 48 h; for CC50: read-out: LC50 (the source's name); procedure, shortened: as §1
UO-31 = assay: Growth inhibition of human UO31 cells after 48 hrs by sulforhodamine B assay; conditions: UO-31, 48 h; for CC50: read-out: LC50 (the source's name)
Procedure, shortened: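 NCI-60 screen. Cells grown in RPMI 1640 with 5% FBS and 2 mM L-glutamine, plated at 5000–40,000 cells/well and preincubated 24 h at 37 °C, 5% CO2. A time-zero plate is TCA-fixed at drug addition. DMSO stocks diluted in medium; five concentrations (0.01, 0.1, 1, 10, 100 µM). Exposure 48 h, then cold TCA fixation and 0.4% SRB staining, absorbance at 515 nm. GI50 is taken from the growth-percentage curve relative to time zero and control.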

HOP-62 = assay: Growth inhibition of human HOP62 cells assessed as cell growth at 10^-8 M after 48 hrs by sulforhodamine B assay; conditions: HOP-62, 48 h, read-out: Activity
Procedure, shortened: (§2)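 Five-dose screen at NCI. Cells in RPMI 1640 with 5% FBS and 2 mM L-glutamine, seeded at 5000–40,000 cells/well and grown 24 h at 37 °C, 5% CO2 before dosing, with time-zero plates TCA-fixed. Drug diluted from DMSO stock to 0.01, 0.1, 1, 10 and 100 µM final, 48 h. Cells fixed with cold TCA (10% final), stained with 0.4% SRB and read at 515 nm. Percent growth from Tz, control and test absorbances; GI50, TGI and LC50 from dose-response curves.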

U-251 = assay: Growth inhibition of human U251 cells assessed as cell growth at 10^-8 M after 48 hrs by sulforhodamine B assay; conditions: U-251, 48 h, read-out: Activity
OVCAR-4 = assay: Growth inhibition of human OVCAR4 cells assessed as cell growth at 10^-8 M after 48 hrs by sulforhodamine B assay; conditions: OVCAR-4, 48 h, read-out: Activity
SK-OV-3 = assay: Growth inhibition of human SKOV3 cells after 48 hrs by sulforhodamine B assay; conditions: SK-OV-3, 48 h; for CC50: read-out: LC50 (the source's name)
Procedure, shortened: (§3)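 Five-dose NCI 60 screen at 0.01, 0.1, 1, 10 and 100 µM, 48 h exposure after 24 h preincubation, in RPMI 1640 with 5% FBS and 2 mM glutamine. Fixed with TCA (10% final for adherent cells, 16% for suspension cells), stained with SRB, A515 read. Percent growth uses time-zero (Tz), control and treated plates. GI50, TGI and LC50 are read from the dose-response curves.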

NCI-H522 = assay: Growth inhibition of human NCI-H522 cells assessed as cell growth at 10^-7 M after 48 hrs by sulforhodamine B assay; conditions: NCI-H522, 48 h, read-out: Activity
K562 [3] = assay: Growth inhibition of human K562 cells assessed as cell growth at 10^-6 M after 48 hrs by sulforhodamine B assay; conditions: K562, 48 h, read-out: Activity
A549 = assay: Growth inhibition of human A549/ATCC cells assessed as cell growth at 10^-5 M after 48 hrs by sulforhodamine B assay; conditions: A549, 48 h, read-out: Activity
Procedure, shortened: (§4)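 Five-dose NCI-60 run (0.01, 0.1, 1, 10 and 100 µM, as 10-fold dilutions from a DMSO stock made at 400× the top final level). Cells were grown in RPMI 1640 with 5% FBS and 2 mM glutamine and plated for 24 h. They were then exposed for 48 h at 37 °C and 5% CO2. TCA fixation was followed by SRB staining with A515 read-out. Percent growth was taken relative to time-zero and control plates.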

K562 [4] = assay: Growth inhibition of human K562 cells assessed as cell growth at 10^-8 M after 48 hrs by sulforhodamine B assay; conditions: K562, 48 h, read-out: Activity
BT-549 = assay: Growth inhibition of human BT549 cells assessed as cell growth at 10^-7 M after 48 hrs by sulforhodamine B assay; conditions: BT-549, 48 h, read-out: Activity; procedure, shortened: as §4
SR = assay: Growth inhibition of human SR cells assessed as cell growth at 10^-8 M after 48 hrs by sulforhodamine B assay; conditions: read-out: Activity
MDA-MB-231 = assay: Growth inhibition of human MDA-MB-231 cells assessed as cell growth at 10^-4 M after 48 hrs by sulforhodamine B assay; conditions: MDA-MB-231, 48 h, read-out: Activity
NCI-H322M = assay: Growth inhibition of human NCI-H322M cells assessed as cell growth at 10^-5 M after 48 hrs by sulforhodamine B assay; conditions: read-out: Activity
SNB-75 [5] = assay: Growth inhibition of human SNB75 cells assessed as cell growth at 10^-5 M after 48 hrs by sulforhodamine B assay; conditions: SNB-75, 48 h, read-out: Activity
SF-268 = assay: Growth inhibition of human SF268 cells assessed as cell growth at 10^-8 M after 48 hrs by sulforhodamine B assay; conditions: SF-268, 48 h, read-out: Activity
OVCAR-3 = assay: Growth inhibition of human OVCAR3 cells assessed as cell growth at 10^-7 M after 48 hrs by sulforhodamine B assay; conditions: OVCAR-3, 48 h, read-out: Activity
[6] = Growth inhibition of human Hs 578T cells assessed as cell growth at 10^-5 M after 48 hrs by sulforhodamine B assay; conditions: read-out: Activity; procedure, shortened: as §2
T47D = assay: Growth inhibition of human T47D cells assessed as cell growth at 10^-5 M after 48 hrs by sulforhodamine B assay; conditions: read-out: Activity
OVCAR-5 [7] = assay: Growth inhibition of human OVCAR5 cells assessed as cell growth at 10^-4 M after 48 hrs by sulforhodamine B assay; conditions: OVCAR-5, 48 h, read-out: Activity
OVCAR-8 = assay: Growth inhibition of human OVCAR8 cells after 48 hrs by sulforhodamine B assay; conditions: OVCAR-8, 48 h; for CC50: read-out: LC50 (the source's name); procedure, shortened: as §3

SMILES | growth at 0.1 µM (SNB-75 [1]) | growth at 0.1 µM (OVCAR-5 [2]) | growth at 0.1 µM (MDA-MB-435) | CC50 (Malme-3M) | growth at 0.01 µM (IGROV-1) | TGI (KM12) | CC50 (KM12) | CC50 (UO-31) | growth at 0.01 µM (HOP-62) | growth at 0.01 µM (U-251) | growth at 0.01 µM (OVCAR-4) | TGI (SK-OV-3) | CC50 (SK-OV-3) | growth at 0.1 µM (NCI-H522) | growth at 1 µM (K562 [3]) | growth at 10 µM (A549) | growth at 0.01 µM (K562 [4]) | growth at 0.1 µM (BT-549) | growth at 0.01 µM (SR) | growth at 100 µM (MDA-MB-231) | further results
O=S(=O)(Nc1ccc(Cl)cc1)c1ccc2nc(-c3ccccc3)c(-c3ccccc3)nc2c1 | 68% | 92% | 92% | > 100 µM | 102% | > 100 µM | > 100 µM | > 100 µM | 96% | 97% | 85% | > 100 µM | > 100 µM | 90% | 95% | 5% | 98% | 81% | 92% | 54% | TGI (UO-31): > 100 µM; growth at 10 µM (NCI-H322M): 37%; growth at 10 µM (SNB-75 [5]): 12%; growth at 0.01 µM (SF-268): 94%; growth at 0.1 µM (OVCAR-3): 97%; growth at 10 µM [6]: 3%; growth at 10 µM (T47D): -20%; growth at 100 µM (OVCAR-5 [7]): 90%; TGI (OVCAR-8): > 100 µM; CC50 (OVCAR-8): > 100 µM
O=S(=O)(Nc1ccccn1)c1ccc2nc(-c3ccccc3)c(-c3ccccc3)nc2c1 | 90% | 93% | 102% | > 100 µM | 103% | > 100 µM | > 100 µM | > 100 µM | 96% | 99% | 100% | > 100 µM | > 100 µM | 88% | 82% | 9% | 105% | 81% | 93% | 41% | GI50 (SK-OV-3): 3.58 µM; growth at 10 µM (NCI-H322M): 35%; growth at 10 µM (SNB-75 [5]): 3%; growth at 0.01 µM (SF-268): 93%; growth at 0.1 µM (OVCAR-3): 92%; growth at 10 µM [6]: -11%; growth at 10 µM (T47D): -22%; growth at 100 µM (OVCAR-5 [7]): 99%; GI50 (OVCAR-8): 2.6 µM; TGI (OVCAR-8): > 100 µM; CC50 (OVCAR-8): > 100 µM
